Results reported in ChEMBL document CHEMBL1138262, “Discovery of small molecule CXCR4 antagonists” (J Med Chem, 2007).
Where a SMILES comes first, the peptide text is derived from it. Bridges are numbered along the chain shown (N, C = ends). [ ]: non-standard residue; d: D form. 2Nal = N[C@@H](Cc1ccc2ccccc2c1)C(=O)O; Cit = NC(=O)NCCC[C@H](N)C(=O)O

How the values were obtained:
[1] = molecular target: T1, C-X-C chemokine receptor type 4 (Homo sapiens, UniProt P61073); experiment: Displacement of biotinylated TN14003 from CXCR4 in MDA-MB-231 cells; format: cell-based
T1 sequence (P61073 whole entry): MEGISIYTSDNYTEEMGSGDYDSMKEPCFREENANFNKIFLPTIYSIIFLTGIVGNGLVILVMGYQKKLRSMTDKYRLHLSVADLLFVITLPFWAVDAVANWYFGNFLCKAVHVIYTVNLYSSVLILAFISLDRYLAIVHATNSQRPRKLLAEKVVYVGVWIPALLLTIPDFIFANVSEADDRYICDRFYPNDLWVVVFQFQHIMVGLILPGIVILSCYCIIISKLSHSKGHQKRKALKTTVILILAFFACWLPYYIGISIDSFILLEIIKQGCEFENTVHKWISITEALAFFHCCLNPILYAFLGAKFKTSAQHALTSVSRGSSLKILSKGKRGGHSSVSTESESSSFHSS
Procedure, shortened: (§1)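 MDA-MB-231 cells (2 × 10^4) seeded 2 days before. Exposed to compound at 1, 10, 100 or 1000 nM for 10 min at room temperature, then fixed in ice-cold 4% paraformaldehyde. After rehydration in PBS and avidin/biotin blocking, incubated 45 min at room temperature with 0.05 µg/mL biotinylated TN14003, then streptavidin-rhodamine 30 min. Residual binding assessed by fluorescence microscopy.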

[2] = molecular target: T1, C-X-C chemokine receptor type 4; experiment: Antagonist activity at CXCR4 in human U87 cells assessed as inhibition of SDF1-induced modulation of cAMP production by TR-FRET assay; format: functional, cell-based; conditions: U-87MG ATCC
Procedure, shortened: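 U87 glioma cells overexpressing CD4 and CXCR4 (U87CD4CXCR4), seeded 2500 cells/well in 2% FBS 48 h before test. Cells pretreated with compound at various concentrations for 15 min at room temperature, then challenged with 150 ng/mL SDF-1. SDF-1-driven cAMP reduction measured by TR-FRET LANCE cAMP kit as Gi function readout.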

[3] = tested on: MDA-MB-231; experiment: Inhibition of SDF1-mediated invasion of human MDA-MB-231 cells; format: functional, cell-based
Procedure, shortened: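 Matrigel invasion chamber; MDA-MB-231 cells mixed with compound before seeding in top chamber, 200 ng/mL SDF-1α in bottom chamber as chemoattractant. Incubated 22 h in humidified incubator. Non-invading cells swabbed off the top. Invaded cells on the underside fixed in methanol, stained with H&E and counted to give invasion rate.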

[4] = Selectivity index, ratio of IC50 for CXCR4 to CC50 for MDA-MB-231 cells; format: functional, Homo sapiens
[5] = tested on: MDA-MB-231; experiment: Cytotoxicity against MDA-MB-231 cells; format: functional; conditions: Homo sapiens
[6] = molecular target: T1, C-X-C chemokine receptor type 4; experiment: Inhibition of CXCR4 in MDA-MB-231 cells; format: cell-based; procedure, shortened: as §1

Structure (SMILES)	EC [1] [nM]	also measured
COc1ccc(NCc2ccc(CNc3ccc(OC)cc3)cc2)cc1	25	–
N=C(N)N/N=C/c1ccc(/C=N/NC(=N)N)cc1	100	–
Cc1cc(CNc2ccccc2)c(C)cc1CNc1ccccc1	200	–
c1ccc(NCc2ccc(CNc3ccccc3)c3ccccc23)cc1	100	–
Cc1cc(CN)c(C)cc1CN	> 1000	–
c1ccc(NC[C@H]2CC[C@H](CNc3ccccc3)CC2)cc1	> 1000	–
O=[N+]([O-])c1cccc(NCc2ccc(CNc3cccc([N+](=O)[O-])c3)cc2)c1	1	–
COc1cccc(NC(=O)c2ccc(C(=O)Nc3cccc(OC)c3)cc2)c1	1000	–
c1ccc(CNCc2ccc(CNCc3ccccc3)cc2)cc1	80	–
CN(C)Cc1ccc(CN(C)C)cc1	> 1000	–
c1ccc(NCc2ccccc2CNc2ccccc2)cc1	100	–
C(=N\NC1=NCCN1)/c1ccc(/C=N/NC2=NCCN2)cc1	> 1000	–
Cc1c(C)c(CNc2ccccc2)c(C)c(C)c1CNc1ccccc1	10	–
c1ccc(NCc2c3ccccc3c(CNc3ccccc3)c3ccccc23)cc1	100	–
N=C(N)NCc1ccc(CNC(=N)N)cc1	> 1000	–
c1ccc(CNc2ccccc2)cc1	> 1000	–
c1ccc(NCCNCc2ccc(CNCCNc3ccccc3)cc2)cc1	> 1000	–
Oc1cc(CN2CCOCC2)c(O)cc1CN1CCOCC1	> 1000	–
CC(Nc1ccccc1)c1ccc(C(C)Nc2ccccc2)cc1 (stereo not given)	50	–
Fc1ccc(NCc2ccc(CNc3ccc(F)cc3)cc2)cc1	1000	–
c1cc(CNC2=NCCN2)ccc1CNC1=NCCN1	> 1000	–
N=C(N)c1ccc(C(=N)N)cc1	> 1000	–
O=[N+]([O-])c1ccc(NCc2ccc(CNc3ccc([N+](=O)[O-])cc3)cc2)cc1	1000	–

Structure (SMILES)	EC [1] [nM]	also measured
NC(=O)c1ccc(C(N)=O)cc1	> 1000	–
C[N+](C)(C)Cc1ccc(C[N+](C)(C)C)cc1	> 1000	–
c1ccc(NCc2cccc(CNc3ccccc3)c2)cc1	10	–
N#Cc1ccc(NCc2ccc(CNc3ccc(C#N)cc3)cc2)cc1	1000	–
NCc1ccc(CN)cc1	> 1000	–
Fc1ccccc1NCc1ccc(CNc2ccccc2F)cc1	1	–
COc1ccccc1NCc1ccc(CNc2ccccc2OC)cc1	10	–
CN(Cc1ccc(CN(C)c2ccccc2)cc1)c1ccccc1	100	–
CN(C)CCNCc1ccc(CNCCN(C)C)cc1	> 1000	–
c1ccc(-c2nc(-c3ccc(-c4nc(-c5ccccc5)c(-c5ccccc5)[nH]4)cc3)[nH]c2-c2ccccc2)cc1	> 1000	–
c1ccc(NCc2ccc(CNc3ccccn3)cc2)nc1	–	EC50 [1]: 1 nM; EC50 ([1]; read-out: EC50): 0.3 nM; Activity [2]: Dose-dependent effect; EC50 [3]: 5.2 nM
CCc1ccc(NCc2ccc(CNc3ccc(CC)cc3)cc2)cc1	20	–
N=C(N)NCCC[C@H](NC(=O)[C@@H]1CSSC[C@H](NC(=O)[C@H](Cc2ccc3ccccc3c2)NC(=O)[C@H](CCCNC(=N)N)NC(=O)[C@@H](N)CCCNC(=N)N)C(=O)N[C@@H](Cc2ccc(O)cc2)C(=O)N[C@@H](CCCNC(N)=O)C(=O)N[C@@H](CCCCN)C(=O)N[C@H](CCCCN)C(=O)N2CCC[C@H]2C(=O)N[C@@H](Cc2ccc(O)cc2)C(=O)N[C@@H](CCCNC(=N)N)C(=O)N[C@@H](CCCNC(N)=O)C(=O)N1)C(N)=O (H-RR[2Nal]CY[Cit]K[dK]PYR[Cit]CR-NH2; disulfide 4-13)	–	Ratio [4]: 680000; CC50 [5]: 410000 nM; IC50 [6]: 0.6 nM
N=C(N)c1ccc(CN)cc1	> 1000	–
Cc1ccc(NCc2ccc(CNc3ccc(C)cc3)cc2)cc1	10	–
FC(F)(F)c1cccc(NCc2ccc(CNc3cccc(C(F)(F)F)c3)cc2)c1	1000	–
Fc1cccc(NCc2ccc(CNc3cccc(F)c3)cc2)c1	100	–
N=C(N)Nc1ccc(NC(=N)N)cc1	> 1000	–
c1ccc(NCc2cc(CNc3ccccc3)cc(CNc3ccccc3)c2)cc1	> 1000	–
Cc1c(C)c(CN)c(C)c(C)c1CN	> 1000	–
c1ccc(NCc2ccc(CNc3ccccc3)cc2)cc1	10	–
COc1cccc(NCc2ccc(CNc3cccc(OC)c3)cc2)c1	1	–
